Measurements published in PubChem BioAssay AID493187 (Sanford-Burnham Center for Chemical Genomics, 2011).
The campaign covered roughly 340,000 compounds. About 190 (0.056%) were called active.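 Rule for the calls: active = activation of 40% or more at 20 µM, a change of -40% or lower; inactive = the rest.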 The entries come from a sample that favours actives as a whole.

These compounds were tested against Hexokinase HKDC1 (Homo sapiens) (UniProt Q2TB90) (assay: HKDC1 hexokinase activators, primary screen, biochemical, fluorescence, uHTS (AID 493187)). Conditions: recombinant HKDC1, G6PDH/diaphorase resazurin fluorescence; at 20 µM; hits give low values.
Chain of Hexokinase HKDC1 (Homo sapiens) (Q2TB90 whole entry, looked up): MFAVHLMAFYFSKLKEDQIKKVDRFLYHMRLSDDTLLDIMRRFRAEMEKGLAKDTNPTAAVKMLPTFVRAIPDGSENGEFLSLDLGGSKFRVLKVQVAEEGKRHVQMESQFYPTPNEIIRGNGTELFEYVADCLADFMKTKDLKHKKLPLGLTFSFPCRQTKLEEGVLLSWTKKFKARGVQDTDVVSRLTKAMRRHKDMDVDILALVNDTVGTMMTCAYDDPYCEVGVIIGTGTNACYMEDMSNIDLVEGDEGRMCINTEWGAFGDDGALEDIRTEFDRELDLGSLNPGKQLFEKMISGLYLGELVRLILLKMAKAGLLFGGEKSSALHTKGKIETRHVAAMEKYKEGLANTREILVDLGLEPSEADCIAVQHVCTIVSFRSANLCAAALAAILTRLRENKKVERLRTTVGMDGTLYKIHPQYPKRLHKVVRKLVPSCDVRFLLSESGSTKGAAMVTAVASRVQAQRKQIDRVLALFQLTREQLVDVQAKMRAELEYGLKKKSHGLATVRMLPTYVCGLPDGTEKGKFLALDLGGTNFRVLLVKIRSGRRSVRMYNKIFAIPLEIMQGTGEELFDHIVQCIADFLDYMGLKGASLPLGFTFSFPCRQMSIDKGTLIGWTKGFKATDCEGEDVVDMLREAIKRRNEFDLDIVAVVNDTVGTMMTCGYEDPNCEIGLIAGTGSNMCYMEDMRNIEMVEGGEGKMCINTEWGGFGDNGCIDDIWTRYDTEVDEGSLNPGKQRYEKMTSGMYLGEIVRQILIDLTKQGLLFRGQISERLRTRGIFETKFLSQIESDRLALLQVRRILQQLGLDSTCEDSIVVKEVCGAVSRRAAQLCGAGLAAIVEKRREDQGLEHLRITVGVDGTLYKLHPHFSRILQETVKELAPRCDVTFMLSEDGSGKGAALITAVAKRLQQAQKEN
Procedure, shortened: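 Material: in-house human HKDC1 enzyme, G6PDH and diaphorase coupling enzymes | Quantity: HKDC1 at 5 µg/mL final | Medium: Tris buffer at pH 8.0 containing MgCl2 | Compound dosing: 20 µM single dose | Schedule: 90 min reaction at room temperature, dark | Measured by: Resorufin fluorescence, 525/613 nm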
For CC(=O)OC1C2(CC3N4C(=O)C5(CO)SSC4(CC31O)C(=O)N5C)OC(C)C(C)(C)C2=O (stereo unspecified), the activity change, negative = activation was -42.1% (active).
